Bioassay records from PubChem BioAssay.
In the library only some 4.2% were active in any assay of this set; here they are far more common.
Fh CTSL1 inh = Fasciola hepatica cathepsin L1 inhibitors, primary screen, counter-screen for PFM18AAP inhibitor project, biochemical, QFRET, fluorogenic peptide substrate; AID 1906, 2009; inhibition, % at 5.96 µM; 300,000 compounds, 0.49% hits; recombinant F. hepatica cathepsin L1, Z-Leu-Arg-MCA fluorescence;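 active = inhibition above the mean of all tested compounds plus 3 SD, set per screening campaign, cut at about 17% in these data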
HDAC3 inhib = HDAC3 deacetylase inhibitors, primary screen, biochemical, fluorescence, cell-free homogeneous. Histone deacetylase 3 (Homo sapiens), O15379. recombinant HDAC3, fluorogenic peptide/trypsin coupled. AID 2718, 2010. 320,000 compounds, 0.15% hits. inhibition, % at 8.3 µM; in the data active = inhibition above about 26%, passing the limit was not always enough
Target sequence (O15379 whole entry, looked up): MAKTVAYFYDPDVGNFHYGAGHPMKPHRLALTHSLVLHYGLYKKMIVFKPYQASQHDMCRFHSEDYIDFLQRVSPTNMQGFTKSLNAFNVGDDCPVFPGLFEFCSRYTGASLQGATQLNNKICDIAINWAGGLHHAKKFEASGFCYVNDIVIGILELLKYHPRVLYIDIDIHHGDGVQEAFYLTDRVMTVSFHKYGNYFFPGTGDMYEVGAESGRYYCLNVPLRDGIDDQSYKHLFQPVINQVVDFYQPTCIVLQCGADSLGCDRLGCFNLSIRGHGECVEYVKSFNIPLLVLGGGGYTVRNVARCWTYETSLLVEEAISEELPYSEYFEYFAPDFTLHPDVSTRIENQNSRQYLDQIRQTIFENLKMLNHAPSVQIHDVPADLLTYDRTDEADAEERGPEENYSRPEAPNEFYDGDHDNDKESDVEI
AHR activator = AHR activators, primary screen, cell-based, luminescence, luciferase reporter, human | Aryl hydrocarbon receptor (Homo sapiens), P35869 | AHR-responsive luciferase reporter cells | activation, % at 5 µM | 320,000 compounds, 2.5% hits; in the data active = activation above about 47%
GAA850 FXN act = FXN promoter activators, primary screen, cell-based, luciferase luminescence, HEK293 lucGAA850; 360,000 compounds, 0.56% hits; HEK293 lucGAA850 FXN promoter luciferase reporter, 24 h; percent of 10 µM SAHA response; activation, % at 6 µM;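 active = activation above the average of all compounds screened plus 3 SD, cutoff fixed separately per campaign, cut at about 7.5% in these data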
SENP1 FRET inh = human SENP1 catalytic domain inhibitors, primary screen, biochemical, FRET, uHTS; inhibition, % at 10 µM; 360,000 compounds, 0.21% hits; AID 624204, 2012; Sentrin-specific protease 1 (Homo sapiens), Q9P0U3; recombinant SENP1 catalytic domain, CyPet-SUMO1-YPet FRET cleavage;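 active = inhibition at least 30% at 10 µM, raw YFP signal under a set limit, fluorescence ratio 0.5 to 1.5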
Target sequence (Q9P0U3 419-644 limits assumed): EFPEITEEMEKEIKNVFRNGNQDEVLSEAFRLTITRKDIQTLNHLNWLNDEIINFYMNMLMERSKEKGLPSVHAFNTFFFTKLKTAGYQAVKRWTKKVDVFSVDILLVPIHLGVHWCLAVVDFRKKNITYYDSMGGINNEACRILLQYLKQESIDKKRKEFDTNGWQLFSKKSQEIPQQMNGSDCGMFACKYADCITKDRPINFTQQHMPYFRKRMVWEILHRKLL
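Material – human SENP1 catalytic domain · Input – SENP1 enzyme, 20 pM final · Compound dosing – single concentration of 10 µM compound, 0.5% DMSO final · Timing – enzyme reaction for 50 min at room temperature, dark · Measured by – FRET fluorescence in CFP and YFP emission channels · Control set – no-enzyme wells low, DMSO-plus-enzyme wells high control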
M18AAP inhibitor = PfM18AAP inhibitors, malaria aminopeptidase, primary screen, biochemical, QFRET, recombinant enzyme. 290,000 compounds, 1.2% hits. AID 1822, 2009. inhibition, % at 7.35 µM. M18 aspartyl aminopeptidase (Plasmodium falciparum 3D7). H-Glu-NHMec fluorogenic cleavage;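 active = inhibition above the campaign mean inhibition over all tested compounds plus 3 SD, cut at about 28% in these data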
AHR act confirm = AHR activators, confirmation, cell-based, luminescence, luciferase reporter, human; shares compounds with AHR activator; human cells, AHR-responsive luciferase reporter; activation, % at 9 µM; 2,300 compounds, 87% hits; in the data active = activation above about 49%;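 also: HepG2 hepatoma cells carrying a DRE-driven firefly luciferase reporter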
PXR act counter = human PXR activators, counter-screen for AHR activator project, cell-based, luciferase luminescence | shares compounds with AHR activator | cell-based PXR reporter | activation, % at 11.6 µM | 2,300 compounds, 88% hits | AID 434939, 2010; in the data active = activation above about 11%;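 also: human hepatoma DPX-2 cells expressing full-length human PXR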
Each line names hits and unclear results; the compound was inactive in the other large screens (follow-up assays come after a bar, where shown).

CCOc1ccc(NC(=O)c2cc(Cl)nc3ccccc23)cc1	AHR activator 95 | AHR act confirm 91 | PXR act counter 11
OC(COCc1ccccc1F)CN1CCCCC1 (centres undefined)	none (no result: M18AAP inhibitor)
Cc1ccccc1C(=O)NC(=S)NCc1ccccc1	none
CCOC(=O)c1cc(C(=O)OCC)c(=O)[nH]c1SCc1ccccc1	none
COc1ccc(N(CCCN2C(=O)c3cccc4cccc(c34)C2=O)C(=O)c2cccc(OC)c2)cc1	AHR activator 88 (no result: HDAC3 inhib) | AHR act confirm 99 | PXR act counter 119
CCCCn1nnnc1C1(C)CCC(=O)N1CC(F)(F)F (centres undefined)	none (no result: Fh CTSL1 inh, HDAC3 inhib, AHR activator, GAA850 FXN act, M18AAP inhibitor)
CNC(=O)COC(=O)c1ccc2c(c1)NC(=O)C1CCCN21 (centres undefined)	none (no result: GAA850 FXN act, SENP1 FRET inh)
CCC(NC(=S)NC1CCCCC1)c1ccc(C)cc1 (centres undefined)	none (no result: Fh CTSL1 inh, AHR activator)
O=C(Cc1cccs1)Nc1nnc(SCc2ccc(C(F)(F)F)cc2)s1	none
COc1cc2c(cc1NC(=O)/C=C/c1cc(OC)c(OC)c(OC)c1)oc1ccccc12	AHR activator 88 | AHR act confirm 53 | PXR act counter 10
OCC1OC(Oc2c[nH]c3ccccc23)C(O)C(O)C1O (centres undefined)	AHR activator 84 (no result: M18AAP inhibitor) | AHR act confirm inactive | PXR act counter inactive
Cc1cc(/C=C2\NC(=S)NC2=O)c(C)n1-c1cccnc1	AHR activator 100 | AHR act confirm 59 | PXR act counter 33
O=C(C[n+]1cccc(C(=O)Nc2ccccc2)c1)c1ccccc1	none (no result: Fh CTSL1 inh, HDAC3 inhib, AHR activator, GAA850 FXN act, M18AAP inhibitor)
Cn1cc(Cl)c(C(=O)Nc2nc3ccc(Cl)cc3s2)n1	none
O=C(NNC(=O)c1sccc1-n1cccc1)c1ccccc1	AHR activator 137 | AHR act confirm 128 | PXR act counter 48
O=C1c2cccc3cccc(c23)C(=O)N1CCCSc1ncn[nH]1	AHR activator 101 | AHR act confirm 88 | PXR act counter 57
CCN(CCCNC(=O)CN1C(=O)COc2ccccc21)c1ccccc1	none
O=C(NNC(=O)c1c(F)cccc1F)c1sccc1-n1cccc1	none
COc1nc(NCCO)nc(Nc2cc(Cl)ccc2OC)n1	none
COc1ccc(O)c(C(=O)c2cnn(C(=O)c3cc(C)oc3C)c2)c1	none
Nc1ccc(N=Nc2ccccc2)c2cccnc12	AHR activator 94 | AHR act confirm 84 | PXR act counter 12
Cc1cc(NCCOCCO)n2ncc(-c3ccc(Cl)cc3)c2n1	AHR activator 126 | AHR act confirm 142 | PXR act counter 28
CC(=O)c1ccc(Sc2ccccc2)c([N+](=O)[O-])c1	none
O=C(CCCl)Nc1nc2c(s1)CCc1ccccc1-2	AHR activator 99.4 (no result: HDAC3 inhib) | AHR act confirm 111.9 | PXR act counter 30.7
O=c1[nH]c2ccccc2c2ccccc12	none
O=S(=O)(c1ccccc1)N1CCCCC1CCc1ccccc1 (centres undefined)	none (no result: Fh CTSL1 inh, HDAC3 inhib, AHR activator, M18AAP inhibitor)
CCN(CC(=O)Nc1ccc(NC(C)=O)cc1)C(=O)c1ccc(=O)n(C)n1	none (no result: Fh CTSL1 inh, M18AAP inhibitor)
COc1ccc(/C=N/n2c(-c3ccccc3)n[nH]c2=S)cc1	none
CCC(=O)Nc1nc(C)c(-c2csc(Nc3cccc(O)c3)n2)s1	HDAC3 inhib inconclusive
O=C(Nc1ccc(-c2csc(Nc3ccccc3)n2)cc1)c1ccccc1	none
Nc1[nH]c(C(=O)c2ccccc2)c(-c2c(F)cccc2F)c1C(=O)c1ccc(Cl)c(Cl)c1	none (no result: Fh CTSL1 inh, HDAC3 inhib, AHR activator, GAA850 FXN act, M18AAP inhibitor)
CCc1ccc(S(=O)(=O)Nc2ccc(-c3nc4cccnc4s3)cc2)s1	AHR activator 88 (no result: HDAC3 inhib) | AHR act confirm 82 | PXR act counter 20
Cc1ccc(-c2cc(-c3cccc(F)c3)n[nH]2)c(O)c1	AHR activator 126 | AHR act confirm 142 | PXR act counter 16
CCC(=O)Nc1nc(-c2ccccc2)nc(SC)c1C(C)=O	none
CC12CCC(=O)N1C(C(=O)Nc1nc3ccc(Cl)cc3s1)CS2 (centres undefined)	AHR activator 127 (no result: M18AAP inhibitor) | AHR act confirm 110 | PXR act counter 65
Cc1occc1C(=O)Nc1sc2c(c1C(N)=O)CCCCC2	AHR activator 83, M18AAP inhibitor 29 | AHR act confirm 79 | PXR act counter 49
O=C(CSc1nnnn1Cc1ccccc1)Nc1ccc2c(c1)OCO2	AHR activator 102 | AHR act confirm 85 | PXR act counter 94
CCOC(=O)C1CCCN(C(=O)c2cccnc2Oc2ccccc2)CC1 (centres undefined)	none (no result: Fh CTSL1 inh, HDAC3 inhib, AHR activator, M18AAP inhibitor)
O=C(c1cnn2c(C(F)F)cc(-c3ccccc3)nc12)N1CCN(Cc2ccc3c(c2)OCO3)CC1	none
CCOC(=O)c1c(C)[nH]c(C(=O)OCC(=O)Nc2cccnc2Cl)c1C	none (no result: M18AAP inhibitor)
CN(C)/C=N/c1nc(-c2ccc3c(c2)OCO3)cs1	AHR activator 81 | AHR act confirm 69 | PXR act counter 28
O=C(NC(=S)Nc1ccc(CN2CCOCC2)cc1)c1ccc(-c2cccc(Cl)c2)o1	AHR activator 90 | AHR act confirm 67 | PXR act counter 20
Cc1cc2nn(-c3cccc4ccccc34)nc2cc1N	AHR activator 82 | AHR act confirm 110 | PXR act counter 21
O=C(Nc1ccc(Cl)cc1)c1cccc(NC2=NC3CS(=O)(=O)CC3S2)c1 (centres undefined)	AHR activator 181.9 | AHR act confirm 117.0 | PXR act counter 18.7
CCOc1ccc(CCNC(=O)c2cc(C)nn2-c2ccccc2)cc1	none
CS(=O)(=O)c1ccc(C(=O)Nc2nc(-c3ccco3)c(-c3ccco3)s2)cc1	none (no result: Fh CTSL1 inh, HDAC3 inhib, AHR activator, M18AAP inhibitor)
CN(C(=S)NC(=O)c1ccc(Cl)cc1)C1CCCCC1	AHR activator 91 | AHR act confirm 113 | PXR act counter 94
CCCC#Cc1ccc2c(c1)COc1c3ccccc3nn1-2	AHR activator 109.2 (no result: M18AAP inhibitor) | AHR act confirm 63.2 | PXR act counter inactive
O=C(NNC(=O)c1sccc1-n1cccc1)Nc1ccccc1	AHR activator 92 | AHR act confirm 126 | PXR act counter 61
Oc1ccc(NC(=S)N=Nc2c(O)[nH]c3ccc(Br)cc23)cc1	none (no result: Fh CTSL1 inh, HDAC3 inhib, AHR activator)
COc1cc2c(cc1NC(=O)CSc1ccccn1)oc1ccccc12	AHR activator 105 | AHR act confirm 91 | PXR act counter 16
